Experimental data collected from several papers.
Compare with care: the assays were run in different laboratories.
Observed: cell growth or viability

CCn1c(-c2nonc2N)nc2c(C#CC(C)(C)O)ncc(OC[C@H]3CCCNC3)c21 — EC50 (UACC-903; resazurin; 72 h): 83 µM
Cc1cc(=O)oc2ccc(-c3cc(-c4ccc(Cl)cc4)nc(N)n3)c(O)c12 — inhibition (KB; MTT; 32 µg/mL, 72 h): 54%
COC(=O)COc1ccc(NC(=O)C2(c3ccc(Cl)cc3)CC2)cc1Br — GI50 (U-937; ATP luminescence; 72 h): 1.6 µM
Cc1cc(=O)oc2ccc(-c3cc(-c4cccc(Cl)c4)nc(N)n3)c(O)c12 — inhibition (KB; MTT; 2 µg/mL, 72 h): 0%
COC(=O)COc1ccc(NC(=O)C2(c3ccccc3)CC2)cc1Br — GI50 (U-937; ATP luminescence; 72 h): 6.1 µM
COc1cc(Nc2nccc(-c3cnn4nc(OC)ccc34)n2)cc(C(F)(F)F)c1 — IC50 (SNU1; ATP luminescence): 0.19 µM
COC(=O)COc1ccc(NC(=O)C2(c3ccc(Cl)cc3)CC2)c(C)c1 — GI50 (U-937; ATP luminescence; 72 h): 6 µM
Oc1ccc(Nc2nc(-c3ccc(Cl)cc3)cs2)cc1 — IC50 (UACC-903; MTS; 48 h): 59.1 µM
Cc1cc(=O)oc2ccc(-c3cc(-c4cccs4)nc(N)n3)c(O)c12 — inhibition (KB; MTT; 128 µg/mL, 72 h): 17%
C=CC(=O)N1CCN(c2nc(=O)n(-c3c(C)ccnc3C(C)C)c3nc(-c4c(O)cccc4F)c(F)cc23)[C@@H](C)C1 — EC50 (LS-513; 5 days): > 10 µM
Cc1ccc(-c2cc(-c3ccc4oc(=O)cc(C)c4c3O)nc(N)n2)cc1 — inhibition (KB; MTT; 8 µg/mL, 72 h): 0%
CC#CC(=O)N1CC[C@@H](n2cc(-c3ccc(Oc4c(F)cccc4F)cc3)c3c(N)n[nH]c(=O)c32)C1 — GI50 (MINO; ATP luminescence; 72 h): 5.18 µM
COC(=O)COc1ccc(NC(=O)C2(c3cccc(C)c3)CC2)c(C)c1 — GI50 (U-937; ATP luminescence; 72 h): 6.8 µM
